Experimental data from different studies.
Lines come from different studies, so protocols differ.
HTR7: 5-hydroxytryptamine receptor 7 (HTR7, Homo sapiens, UniProt P34969)
Neuronal acetylcholine receptor subunit alpha-4/beta-2: Neuronal acetylcholine receptor subunit alpha-4/beta-2 (Mus musculus, UniProt O70174+Q9ERK7)
Long-chain-fatty-acid--AMP ligase FadD28: Long-chain-fatty-acid--AMP ligase FadD28 (Mycobacterium tuberculosis, UniProt P9WQ59)

`CN(C)CCc1c[nH]c2ccccc12` has a Ki of 210 nM (HTR7; ligand displacement, radioligand).
`CNC(C)C/C=C/c1cncc(C#Cc2ccccc2)c1` (stereo not drawn) has a Ki of 134 nM (Neuronal acetylcholine receptor subunit alpha-4/beta-2; ligand displacement, radioligand; cell membranes).
The Kd of `CCCCCCCCCCCCCC(=O)NS(=O)(=O)OC[C@H]1O[C@@H](n2cnc3c(N)nc(C#CCOCCOCCOCCNC(=O)c4ccc(C(=O)O)c(-c5c6ccc(=[N+](C)C)cc-6oc6cc(N(C)C)ccc56)c4)nc32)[C@H](O)[C@@H]1O` is reported as 245 nM (Long-chain-fatty-acid--AMP ligase FadD28; binding, FP).
For `FC(F)(F)c1cccc(N2CCNCC2)c1`, the Ki was 1620 nM (HTR7; ligand displacement, radioligand; cell membranes).
With `CN1[C@@H]2CC[C@H]1C=C(c1cncc(Br)c1)C2` the Ki was 2.31 nM (Neuronal acetylcholine receptor subunit alpha-4/beta-2; ligand displacement, radioligand; cell membranes).
`N#Cc1ccc(C(=O)NOCc2ccc(C(F)(F)F)cc2)cc1` gave an IC50 of 14900 nM (NAD-dependent protein deacylase sirtuin-6 (SIRT6, Homo sapiens, UniProt Q8N6T7); enzyme activity, inhibitor, fluorescence).
With `CC[C@@H](CO)NC(=O)[C@@H]1C=C2c3cccc4c3c(cn4C)C[C@H]2N(C)C1` the Ki was 32 nM (HTR7; ligand displacement, radioligand; cell membranes).
`CCCCCCCCCCCCCC(=O)NS(=O)(=O)OC[C@H]1O[C@@H](n2cnc3c(N)ncnc32)[C@H](O)[C@@H]1O` gave a Kd of 365 nM (Long-chain-fatty-acid--AMP ligase FadD28; binding, ITC).
The Ki of `CCCCCCCCCCCC(=O)NS(=O)(=O)OC[C@H]1O[C@@H](n2cnc3c(N)ncnc32)[C@H](O)[C@@H]1O` is reported as 6000 nM (Long-chain-fatty-acid--AMP ligase FadD28; enzyme activity, inhibitor).
